The results in this text go back to ChEMBL document CHEMBL4513216, “Probing the Open Global Health Chemical Diversity Library for Multistage-Active Starting Points for Next-Generation Antimalarials” (ACS Infect Dis, 2020).

This series can be described thus: Toxicity liver stage against HepG2, at 10uM. It is filed as cell-based. The settings on record: human, HepG2-A16-CD81EGFP cells; read-out: INHIBITION
Further details: test concentration 10 uM, cell line HepG2-A16-CD81EGFP. The method in brief: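 Uninfected HepG2-A16-CD81EGFP cells, 3 × 10^3 per well, 1536-well, plated on prespotted compound at 10 μM final, parasite-free screening media added to match infected plates; puromycin 10 μM positive, DMSO 0.5% negative; run in parallel with 48 h PbLuc assay at 37 °C, 5% CO2; viability by CellTiter-Glo luminescence, normalized to controls.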
In the case of `O=C(NC[C@H]1CCCC[C@H]1O)c1cccc2[nH]c(-c3ccco3)nc12`, the cytotoxicity at 10 µM was -2.51%.

In the case of `COc1ccc(CN2CC(O)CN(C(=O)c3ccccc3)CC2=O)cc1` (configuration not stated), the cytotoxicity at 10 µM came to 0.331%. As for `O=S1(=O)NCC2(CCN(c3ncc(F)cn3)CC2)COc2ccccc21`, the cytotoxicity at 10 µM came to 4.74%. `CN(C)C(=O)c1cc2c(nc1NCC1CC1)CCNCC2`: the cytotoxicity at 10 µM is 8.39%. For the molecule `O=C(c1ccoc1)N1CCOCC2(CCN(Cc3cccs3)C2)C1` (configuration not stated), the cytotoxicity at 10 µM was -2.98%. Then `CCOCC1CN(C(=O)c2ccoc2C)Cc2cnn(C)c21` (configuration not stated), with -2.48%; and `CC(C)Oc1ncnc2c1CCN(c1cc(C(F)(F)F)ncn1)CC2`, with 19%. `CCOc1ncnc2c1CCN(c1cc(C(F)(F)F)ncn1)CC2`: the cytotoxicity at 10 µM was 12.8%. In the case of `CC1CCCN(c2ncc(C(=O)NCc3ccc(F)c(Cl)c3)c(N)n2)C1` (configuration not stated), the cytotoxicity at 10 µM is -2.83%.

With `CSc1[nH]nc(NC(=O)c2ccccc2)c1C#N`, the cytotoxicity at 10 µM was -9.59%.

On to `Cc1nc(NCc2nccn2C)cc(C2COCCN2)n1` (configuration not stated), for which the cytotoxicity at 10 µM worked out at 5.32%. Next, `CN1C[C@@H](C(=O)N2CCOCC2)[C@@]2(CCc3ccccc3C(=O)N2)C1`: 9.87%; `Cc1nn(C)cc1S(=O)(=O)N(C)[C@@H]1CCC[C@@H](n2ccnc2)[C@@H]1O`: -2.78%; `Cc1cc(-c2ccc(=O)n(C3CCN(C(=O)C4CC4)CC3)n2)c(C)o1`: 4.79%. On to `N[C@@H]1CCC[C@@H](Oc2ccc(F)cc2Oc2cccc(F)c2)[C@@H]1O`, for which the cytotoxicity at 10 µM was -22.2%. Next, `O=C(NCC1CC1)Nc1cnc2ccc(F)cc2c1O`: -8.58%. As for `CCn1ncc(CN2CCc3c(nc(-c4cccnc4)[nH]c3=O)C2)c1C`, the cytotoxicity at 10 µM is 1.34%. Regarding `Cc1ccc(NCC2(O)CCNCC2)cc1C`, the cytotoxicity at 10 µM was 2.27%. With `Cc1csc(N2CCCN(C(=O)c3nccnc3N)CC2)n1`, the cytotoxicity at 10 µM is -2.42%.

`CC(C)C(NC(=O)c1ccc(N2CCOCC2)nc1)c1cccs1` (configuration not stated): the cytotoxicity at 10 µM was -44%. Regarding `CCCNC(=O)C[S+]([O-])Cc1csc(C2CCCCC2)n1` (configuration not stated), the cytotoxicity at 10 µM was -48.2%.

For `COc1ccc(N(C)C(=O)C2CN(C)CCO2)cc1Cl` (configuration not stated), the cytotoxicity at 10 µM was -46.4%. Next, `CCCc1noc(C[S+]([O-])CC(=O)NCc2ccccc2)n1` (configuration not stated): -4.3%; `CC(C(=O)NCC(C)(C)c1ccc(Br)cc1)n1cncn1` (configuration not stated): 1.73%; `COC(=O)CC(NC(=O)CCCn1cccn1)c1ccc(Cl)cc1` (configuration not stated): 4.7%. Turning to `CNS(=O)(=O)CC(=O)N(C1CCCC1)C1CC1`, the cytotoxicity at 10 µM is -2.78%. Next, `CCC(=O)NCC(CC)Oc1cccc(F)c1` (configuration not stated): -44%; `Clc1cccc(C(CNCc2cccnc2)N2CCOCC2)c1` (configuration not stated): -4.45%.

`Cc1ccc(C(C)(O)CNC(=O)NCCc2ccc3c(c2)CCO3)o1` (configuration not stated): the cytotoxicity at 10 µM is -4.53%. Then `CC(C)CC(NC(=O)C1=CCCC1)C(=O)N1CCC(CO)CC1` (configuration not stated), with 8.23%; and `CCN(CC(=O)Nc1cc(Cl)ccc1C)C(=O)c1ccc(=O)[nH]n1`, with -0.898%. Take `CCC(=O)N1CCN(C(=O)Nc2cccc(N3CCOCC3)c2)CC1`: the cytotoxicity at 10 µM is -3.1%. In the case of `N#Cc1ccc(CNC(=O)NC2CCN(c3ncccn3)CC2)cc1`, the cytotoxicity at 10 µM turned out to be 11.3%. On to `Cc1ccccc1-c1cc(NC(=O)NC2CCC(O)CC2)n(CCO)n1` (configuration not stated), for which the cytotoxicity at 10 µM came out at 1.09%. Take `CCOc1ncccc1NC(=O)c1ccc(C)s1`: the cytotoxicity at 10 µM is -3.89%. Next, `CN(C)C(=O)C1CCCN1CCCNC(=O)c1cccc2[nH]ncc12` (configuration not stated): -1.07%; `COc1ccc(CC(=O)N(C)C2CCN(C)C2=O)cc1F` (configuration not stated): 0.0152%; `CC(C)(C)c1cc(NC(=O)CN2CCCC(Cn3cncn3)C2)on1` (configuration not stated): 3.69%. Then `Cc1ccc(C2CN(Cc3cnc(-c4ccccn4)s3)CCO2)o1` (configuration not stated), with 2.91%; and `NC(=O)N1CCCN(Cc2cc(F)cc(Br)c2)CC1`, with 9.91%.

On to `CC(C)n1nc2c(cc1=O)CN(CCOc1cccc(C#N)c1)CC2`, for which the cytotoxicity at 10 µM amounted to 13.6%. Next, `CNS(=O)(=O)CCCN1CCCCCC1c1ccc(C)o1` (configuration not stated): -7.58%; `CN(C)c1cc(CNCc2ccc(N3CCOCC3)cc2)ccn1`: 23.3%. Then `CC(C)c1nc(/C=C/c2cnn(-c3ccccc3)c2)ncc1C(=O)O`, with -11.3%.

With `CC(C)C(O)CCNC(=O)Nc1cc(F)ccc1-n1cccn1` (configuration not stated), the cytotoxicity at 10 µM is -3.86%.

For `CN(C)c1ncccc1CNC(=O)NCC(c1cccs1)N(C)C` (configuration not stated), the cytotoxicity at 10 µM turned out to be 11.6%.

On to `CC(C)(C)[S+]([O-])CCNC(=O)c1ccc(Cl)c2cccnc12` (configuration not stated), for which the cytotoxicity at 10 µM was -44.5%. Consider `Cc1cc(C2CCCN2C(=O)NCc2cccc(F)c2)on1` (configuration not stated), for which the cytotoxicity at 10 µM was 24.8%. Then `Cc1cnn(C2CN(CC(O)c3ccc4c(c3)OCCO4)C2)c1` (configuration not stated), with 21.9%; and `CCS(=O)(=O)N1CCc2c(COC)cncc2C1`, with -99%; and `CC(=O)N1CCc2[nH]nc(C(=O)N3CC=CC3)c2C1`, with -108%.

On to `Cc1ncsc1CN1CC[C@H]2C(=O)N(c3ccccc3)CCO[C@H]2C1`, for which the cytotoxicity at 10 µM amounted to 1.26%. As to `CNCC(=O)Nc1cccc(-c2cnc(NCCO)nc2)c1`, the cytotoxicity at 10 µM was -6.94%. Then `C[C@H]1CCCCN1CCCNc1nccc(-c2c[nH][nH]c2=O)n1`, with -6.91%. Next, `O=C1CN(CC2CC2)Cc2nc(NCCc3ccccn3)sc21`: -12.3%; `O=C(Nc1ccc(-c2cnc(NCCO)nc2)cc1)[C@@H]1CCCCN1`: -5.08%.

For the molecule `COC(C)(C)C(=O)N[C@H]1CN(c2ncccc2C(N)=O)C[C@@H]1C(C)C`, the cytotoxicity at 10 µM was determined as 6.66%.

Take `CC(C)Cc1ncc2c(n1)CN(c1nccc(N(C)C)n1)C2`: the cytotoxicity at 10 µM was -6.1%. `CC(=O)Nc1ccc(CN2CCc3[nH]cnc3C2c2ccc(C)o2)cc1` (configuration not stated): the cytotoxicity at 10 µM worked out at 4.93%. With `O=C(CCn1ccc(=O)[nH]c1=O)N1CCC(OCc2cccnc2)CC1`, the cytotoxicity at 10 µM was -15.7%. Then `CCn1nc(CC(C)C)cc1C(=O)N1CCCOC(CN2CCCC2)C1` (configuration not stated), with -7.66%.

With `CC(C)N(C)S(=O)(=O)c1ccc2c(c1)CCN(C(=O)c1cccnn1)C2`, the cytotoxicity at 10 µM is -1.22%. Then `Cc1ccccc1CS(=O)(=O)NCCCN1CCCC1`, with -7.49%; and `COc1cc(C(N)=O)c(N(C)S(C)(=O)=O)cc1OC`, with -7.39%; and `N#Cc1c(SCCN2CCCCC2)sc2c(O)cc(O)nc12`, with -13.1%. `CNC(=O)COc1ccc(CNc2cncc(-n3cccn3)n2)cc1`: the cytotoxicity at 10 µM was -0.906%.

In the case of `CN(Cc1ccsc1)C(=O)c1cccc(S(=O)(=O)NCC2CCCO2)c1` (configuration not stated), the cytotoxicity at 10 µM is -13.8%.

Take `CC1CN(Cc2cc(C#N)ccc2F)CCN1Cc1nccn1C` (configuration not stated): the cytotoxicity at 10 µM is -6.33%. Then `Cc1noc(C)c1CN(C)C(=O)NC1CCOCC1`, with -14.8%. Then `CN1CCCC1CNC(=O)CCOc1ccc(Br)cc1` (configuration not stated), with -16.9%; and `CCn1cnnc1CNC(=O)N1CCC(OCc2ccccc2)CC1`, with -5.26%. As to `CCn1cnnc1CNC(=O)N1CCN(CCc2ccccc2)CC1`, the cytotoxicity at 10 µM was -8.14%.

Regarding `CCC1CN(CC(=O)Nc2cc(C)nn2C)CCO1` (configuration not stated), the cytotoxicity at 10 µM came out at 1.14%.

For `CCOc1ccc(CC(CNC(=O)c2sccc2C)C(N)=O)cc1` (configuration not stated), the cytotoxicity at 10 µM was -4.18%. Next, `COc1ccccc1CCNC(=O)N1CCCC(c2nncn2C)C1` (configuration not stated): -25.4%; `O=C(c1ccc2c(c1)COC2)N1CCC(Nc2ccccc2)CC1`: -7.54%.

Turning to `CC(C(=O)N1CCC(Nc2cccnn2)CC1)n1ccnc1` (configuration not stated), the cytotoxicity at 10 µM is -9.44%.

For the molecule `CC(C)N(Cc1cccc(F)c1)Cc1nc2c(cnn2C)c(=O)[nH]1`, the cytotoxicity at 10 µM was -10.5%. Take `O=C(c1ccc2c(c1)COC2)N1CCN(CC2CC2)CC1`: the cytotoxicity at 10 µM was -7.18%. Consider `N#Cc1ccc(OCCCN2CCc3cncnc3C2)cc1`, for which the cytotoxicity at 10 µM is -10%. On to `Cc1csc(N2CCN(C(=O)CCc3ccccn3)CC2)n1`, for which the cytotoxicity at 10 µM is -4.27%.

Regarding `Cc1cc(C)n(CC2CCCN2C(=O)Cc2c(C)noc2C)n1` (configuration not stated), the cytotoxicity at 10 µM is -4.05%. Then `Cc1cc(N2CCC(NC(=O)C3CC3)CC2)nc(-c2ccncc2)n1`, with -3.71%; and `Cc1nc(Nc2cnccn2)cc(C2CCN(CCO)C2)n1` (configuration not stated), with 0.636%. Next, `CCN1CCOCC12CCN(C(=O)Cc1cccs1)CC2`: 6.22%; `Cn1nc(C2CCN(C(=O)CN3CCCCC3)CC2)c2cccnc21`: -30.1%; `Cc1cc2c(=O)n3c(nc2s1)CCN(Cc1cnc(C)n1C)CC3`: -7.73%. Take `COCCn1cc2c(n1)C(CNCc1ccsc1)OCC2` (configuration not stated): the cytotoxicity at 10 µM turned out to be 3.89%. Consider `CN1CCN([C@@H]2CN(C(=O)Cc3ccsc3)[C@@H]3CCCO[C@H]23)CC1`, for which the cytotoxicity at 10 µM was 2.87%. For `OCCOCc1n[nH]c2c1CN(Cc1ccco1)C2`, the cytotoxicity at 10 µM was 6.71%. Consider `CCc1ncc(CN[C@@H]2CCCN(C(C)=O)[C@H]2c2ccc(C)s2)cn1`, for which the cytotoxicity at 10 µM was -26.2%.

`Cc1cccc(CN2C[C@@H]3CN(Cc4ccoc4)CCO[C@@H]3C2)n1`: the cytotoxicity at 10 µM turned out to be 6.53%.

For the molecule `O=C(C1CN(CC2CCOCC2)CC12CCOCC2)N1CCOCC1` (configuration not stated), the cytotoxicity at 10 µM amounted to 7.49%. On to `O=S(=O)(C1CC1)N1CCC2(CC1)CN(Cc1nccs1)CCO2`, for which the cytotoxicity at 10 µM was found to be 8.1%.

On to `O[C@@H]1CCN(CC2CCOC2)[C@H]1Cc1cccnc1` (some centres not stated), for which the cytotoxicity at 10 µM is -8.56%. Next, `CN(C)CCNCCC(Cc1ccccc1)C1CCOC(C)(C)C1` (configuration not stated): 1.51%. Next, `COc1ccc(CCNC(=O)C2CCC(Cn3cnnn3)CC2)cc1` (configuration not stated): 10.2%.
